# S1P3 antag: blocks the human S1P3 receptor | CHO S1P3 NFAT-BLA reporter, FRET fluorescence, antagonist mode | Q99500 | 170,000 tested, 0.27% active | inhibition, % at 4.98 µM;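 active = inhibition above the plate cutoff, the mean inhibition of test wells on that plate plus 3 SD, cut at about 28% in these data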;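 also: cells challenged with S1P at its EC80 of 0.8 µM; blue over green emission ratio from cleaved BLA substrate after 4 h stimulation; 0% = S1P-stimulated wells and 100% = unstimulated DMSO-only wells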
# S1P4 antagonist: antagonists of human S1P4 receptor; O95977; S1P4-expressing cells, antagonist mode, reporter read-out; inhibition, % at 4.98 µM; 220,000 tested, 0.26% active; AID 1510; in the data active = inhibition above about 29%;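 also: 0% = wells stimulated with agonist and 100% = vehicle wells without agonist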
# Target sequence (O95977 whole entry, looked up): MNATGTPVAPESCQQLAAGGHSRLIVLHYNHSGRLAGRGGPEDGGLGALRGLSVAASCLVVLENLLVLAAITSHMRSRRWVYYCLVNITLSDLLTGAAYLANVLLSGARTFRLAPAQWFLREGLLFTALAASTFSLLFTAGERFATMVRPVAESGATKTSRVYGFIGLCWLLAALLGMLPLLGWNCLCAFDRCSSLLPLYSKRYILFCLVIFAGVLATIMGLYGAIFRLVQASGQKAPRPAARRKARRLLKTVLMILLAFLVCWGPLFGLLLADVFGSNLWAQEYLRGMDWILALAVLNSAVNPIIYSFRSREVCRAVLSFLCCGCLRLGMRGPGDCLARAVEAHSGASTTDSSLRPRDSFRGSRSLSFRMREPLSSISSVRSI
# Lmaj promast: reduces viability of Leishmania major promastigotes; inhibition, % at 10 µM; 200,000 tested, 9% active; resazurin fluorescence viability; AID 1063; in the data active = inhibition above about 50%;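 also: promastigotes grown with compound for 44 hours at 28 °C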
# MDM2 E3 inh: inhibitors of human Mdm2 E3 ubiquitin ligase; Q00987; cell-based MDM2 ubiquitination luciferase reporter, 2 h; 0 = plate control, 100 = twice control, blank-subtracted; signal enhancement, % at 5 µM; 210,000 tested, 0.11% active; AID 1230;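 active = signal enhancement of 30% or more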;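 also: luminescence tracks abundance of the self-degrading MDM2-luciferase fusion protein; higher signal means inhibition of MDM2 E3 ligase activity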
#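 Material: Stable MDM2–luciferase fusion reporter cells | Amount: 2000 cells seeded into each well | Dosing: One concentration, 5 µM, with 0.2% DMSO | Incubation: 4 h cell settling then 2 h compound exposure, 37 °C | Measured by: Luciferase luminescence | Read-out basis: % enhancement relative to plate controls after blank subtraction | Benchmarks: Control and blank well means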
# S1P4 agonist: activates the human S1P4 receptor | O95977 | S1P4-expressing cell line, agonist reporter assay | activation, % at 4.98 µM | 220,000 tested, 0.35% active | AID 1509; in the data active = activation above about 11%;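 also: 0% = DMSO vehicle and 100% = reference agonist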
# Starred values were filed as active, the others as inactive; / = no result shown. The full list was thinned out, with hits kept by preference.
SMILES,S1P3 antag,S1P4 antagonist,Lmaj promast,MDM2 E3 inh,S1P4 agonist
CN(C)C(CNC(=O)c1cccc(OC(F)F)c1)c1ccco1 (stereo not given),-4,-7,59*,0,-1
COc1ccc(CCNC(=O)COC(=O)/C=C/c2ccc(OCC#N)c(OC)c2)cc1OC,-9,0,6,-1,0
O=C(Cc1ccccc1)NNc1ccc2ccccc2c1,4,-1,96*,-4,-1
CCC(C)[C@@H](C(=O)Nc1ccc2c(c1)OCO2)N1Cc2ccccc2C1=O (stereo not given in full),-4,-6,61*,-14,0
O=C(Nc1ccccc1)c1ccc(OC(=O)c2cc3ccccc3o2)cc1,/,-15,-1,-12,1
S=c1[nH]c2cc(-c3ccccc3)ccc2o1,-11,-9,/,/,0
Cc1ccc(/C=N/Nc2cc(C)nc(N3CCOCC3)n2)cc1,-6,7,/,-22,3
COC(=O)c1sc2nc(-c3ccccc3)nc(N3CCN(C)CC3)c2c1C,-2,-11,55*,-7,-1
NS(=O)(=O)c1ccc(NC2=CC(c3ccc([N+](=O)[O-])cc3)N(c3ccc(S(N)(=O)=O)cc3)C2=O)cc1 (stereo not given),-4,21,/,-15,0
O=C(Nc1nc2c(ccc3ccccc32)s1)c1cc([N+](=O)[O-])ccc1N1CCOCC1,-8,-4,21,1,-1
O=C1CC(N2CCSCC2)C(=O)N1c1cccc(Cl)c1 (stereo not given),-8,-3,-4,0,-1
O=C(Nc1ccccc1-c1ccccc1)C12CC3CC(CC(C3)C1)C2,/,4,89*,-17,-1
O=C(Nc1ccc(Oc2ccc(NC(=O)Nc3ccccc3Cl)cc2)cc1)Nc1ccccc1Cl,-1,4,/,-8,-4
CC(=O)c1ccc(N2CCN(c3ncc(C(F)(F)F)cc3Cl)CC2)cc1,/,-10,-3,-8,2
CC1c2ccccc2SC(CCCN(C)C)c2ccccc21 (stereo not given),-15,8,100*,-6,0
O=C(COc1ccc(S(=O)(=O)NC2CCCCC2)cc1)NCCC1=CCCCC1,/,8,59*,5,1
CN1CCC2(CC1)Nc1nc(SCc3ccc(Cl)cc3)nn1C1=C2CN(C)CC1,-23,-12,97*,-17,0
CCOC(=O)C(C)(C)N(Cc1ccc(Cl)cc1)S(=O)(=O)c1ccc(Cl)c([N+](=O)[O-])c1,1,2,99*,0,-1
CCN(CC)CCNC(=O)c1ccc(NC(=O)c2ccc(F)cc2F)cc1,-2,-8,6,2,0
O=C(Nc1ccc(Cl)c(Cl)c1)N(Cc1cccnc1)Cc1ccco1,6,-4,100*,4,1
C=CC[n+]1c(-c2ccc(Cl)cc2Cl)csc1Nc1ccc(NC(C)=O)cc1,-14,0,53*,8,2
CC(C)c1nc(CN(C)C(=O)N[C@H](C(=O)N[C@@H](Cc2ccccc2)C[C@H](O)[C@H](Cc2ccccc2)NC(=O)OCc2cncs2)C(C)C)cs1,0,-2,/,/,1
CCCn1nnnc1NC(=O)COc1ccc(Br)cc1,3,-20,-8,-15,0
CNC(=O)COC(=O)[C@@H](Nc1ccc(S(=O)(=O)N2CCOCC2)cc1[N+](=O)[O-])C(C)C,-13,-18,55*,-9,0
C#CCONC(=O)c1cc(OCC(F)(F)F)ccc1OCC(F)(F)F,/,4,-5,-21,-1
SMILES,S1P3 antag,S1P4 antagonist,Lmaj promast,MDM2 E3 inh,S1P4 agonist
CCCCNC(=S)Nc1ccc2nc3n(c(=O)c2c1)CCCCC3,-2,-29,51*,-7,1
CCN1CCN(CCCOc2ccccc2-c2ccccc2)CC1,6,-28,65*,17,1
Nc1nc(-c2ccc(Cl)cc2)c(N=Nc2ccc(S(=O)(=O)N3CCOCC3)cc2)s1,-21,19,74*,-3,-1
CCOc1ccccc1CN(CCc1ccc2c(c1)OCO2)Cc1ccccn1,25,-3,82*,-4,1
O=C(N/N=C/c1cc2c(cc1Br)OCO2)c1c[nH]c2ccccc12,16,-9,80*,0,1
O=C1c2ccccc2C(=O)N1/N=C/c1ccc(O)c(O)c1,-1,-11,-5,-4,0
CCOC(=O)C1(CCSC)NC(c2ccco2)C2C(=O)N(C)C(=O)C21 (stereo not given),-46,-14,-5,-1,0
COc1ccc(C2CC(=O)c3cnc(NC(=O)c4ccccc4OC)nc3C2)c(OC)c1 (stereo not given),4,-12,86*,-12,-1
C=CCNC(=O)COc1ccc(Br)cc1Cl,-15,-4,-5,-16,0
Cc1cc(N/N=C/c2ccc(Cl)cc2Cl)nc(NCc2ccccc2)n1,-1,-6,62*,-17,-1
COC(=O)c1ccc(NC(=O)CNCc2ccncc2)cc1,8,-15,56*,0,0
CCOC(=O)c1c(-c2ccccc2)oc2cc(CN(C)C)c(O)c(CN(C)C)c12,/,-4,100*,/,1
COc1ccc(CN(C(=O)c2ccc(-c3ccccc3)[nH]2)C(C(=O)NC(C)(C)C)c2ccncc2)cc1 (stereo not given),-6,-6,93*,4,1
O=C(COc1ccccc1C(=O)O)Nc1nc2ccc([N+](=O)[O-])cc2s1,-6,-3,/,-7,1
COc1ccc(CCNCC(O)COc2cccc(Br)c2)cc1 (stereo not given),-4,-3,52*,-1,-1
CCn1nnnc1SCC(=O)Nc1nc(-c2cccs2)cs1,-5,-5,55*,-6,1
CCCCN(CC)Cc1ccc(CNC(=O)Nc2ccc(OCC)cc2)o1,/,10,99*,-10,-1
COc1cc(OC)cc(C(=O)NNC(=O)NC2CCCCC2)c1,/,-19,-4,-1,0
Cc1cc(C)c(NC(=O)COC(=O)/C=C/c2cccs2)c(C)c1,-30,-4,-6,5,1
CN(C)c1ccc(/C=C/C(=O)c2ccccc2)cc1[N+](=O)[O-],5,0,100*,-7,-1
Cc1ccnc(NS(=O)(=O)c2cnc(Cl)c(Br)c2)c1,-2,-5,-7,-7,-1
CCN1CCN(CCCOc2ccc(-c3ccccc3)cc2)CC1,13,-43,98*,-19,0
Cc1scc(C(=O)N/N=C/c2ccc(OCC(C)C)cc2)c1C,/,6,88*,-26,0
CCOC(=O)c1ccccc1NS(=O)(=O)c1ccc(OCC)cc1,/,5,0,-4,-1
Cc1ccc(C(=O)NCC(=O)OCC(=O)Nc2cc(C)c(C)cc2[N+](=O)[O-])cc1,-15,-29,41,-3,1
O=C(NC1(C(=O)NC2CCCC2)CCCCC1)c1ccc2c(c1)OCO2,/,-9,57*,5,0
Cc1cc(=O)oc2cc(OCC(=O)OCC(=O)N(C)C3CCS(=O)(=O)C3)ccc12 (stereo not given),-11,7,/,0,0
CN1CCN(c2ccc(C(=O)c3ccccc3)cc2[N+](=O)[O-])CC1,14,-7,81*,-1,0

# Screening data from PubChem.
